Experimental data as given in ChEMBL document CHEMBL1152757, “Stereoselective synthesis and biological evaluation of syn-1-amino-3-[18F]fluorocyclobutyl-1-carboxylic acid as a potential positron emission tomography brain tumor imaging agent” (Bioorg Med Chem, 2009).

Experiments:
[1] = Ratio of drug level from tumor to brain of rat 9L cells implanted Fischer rat at 15 to 30 uCi, iv after 120 mins by gamma-counter; assay type: ADME, organism-based; settings: in vivo, 2 h
Outline: (§1)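 Male Fischer 344 rats (125-175 g) received intracranial implants of 9L cells (5 × 10^4 cells) and were used 10-12 days later. Tracer was given by tail vein at 15-30 µCi in 0.1-0.3 mL sterile saline. Groups of 4 were killed at each time point. Tissues were weighed and gamma counted against dose standards with decay correction, giving %ID/g (mean). The ratio is tumor %ID/g over normal brain %ID/g.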

Liver [2] = experiment: Biodistribution in liver of rat 9L cells implanted Fischer rat at 15 to 30 uCi, iv after 60 mins by gamma-counter; assay type: ADME, organism-based; settings: in vivo, 1 h
Outline: (§2)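 Male Fischer 344 rats (125-175 g) implanted intracranially by stereotactic injection of 5 × 10^4 9L gliosarcoma cells. Used 10-12 days after implantation. Tracer given into the tail vein at 15-30 µCi in 0.1-0.3 mL sterile saline. Groups of 4 were sacrificed at 15, 30, 60 and 120 min. Tissues were weighed and gamma-counted against dose standards, and counts decay-corrected to %ID/g (mean ± SD). One-way ANOVA.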

Muscle tissue [3] = experiment: Biodistribution in muscle of rat 9L cells implanted Fischer rat at 15 to 30 uCi, iv after 30 mins by gamma-counter; assay type: ADME, organism-based; settings: in vivo, 0.5 h; outline: as §2
Muscle tissue [4] = experiment: Biodistribution in muscle of rat 9L cells implanted Fischer rat at 15 to 30 uCi, iv after 60 mins by gamma-counter; assay type: ADME, organism-based; settings: in vivo, 1 h; outline: as §2
Kidney [5] = experiment: Biodistribution in kidney of rat 9L cells implanted Fischer rat at 15 to 30 uCi, iv after 60 mins by gamma-counter; assay type: ADME, organism-based; settings: in vivo, 1 h; outline: as §2
Muscle tissue [6] = experiment: Biodistribution in muscle of rat 9L cells implanted Fischer rat at 15 to 30 uCi, iv after 15 mins by gamma-counter; assay type: ADME, organism-based; settings: in vivo, 0.25 h; outline: as §2
Spleen [7] = experiment: Biodistribution in spleen of rat 9L cells implanted Fischer rat at 15 to 30 uCi, iv after 30 mins by gamma-counter; assay type: ADME, organism-based; settings: in vivo, 0.5 h; outline: as §2
Blood [8] = experiment: Biodistribution in blood of rat 9L cells implanted Fischer rat at 15 to 30 uCi, iv after 30 mins by gamma-counter; assay type: ADME, organism-based; settings: in vivo, 0.5 h; outline: as §2
Pancreas [9] = experiment: Biodistribution in pancreas of rat 9L cells implanted Fischer rat at 15 to 30 uCi, iv after 60 mins by gamma-counter; assay type: ADME, organism-based; settings: in vivo, 1 h; outline: as §2
Pancreas [10] = experiment: Biodistribution in pancreas of rat 9L cells implanted Fischer rat at 15 to 30 uCi, iv after 30 mins by gamma-counter; assay type: ADME, organism-based; settings: in vivo, 0.5 h; outline: as §2
Bone = experiment: Biodistribution in bone of rat 9L cells implanted Fischer rat at 15 to 30 uCi, iv after 15 mins by gamma-counter; assay type: ADME, organism-based, Bone element; settings: in vivo, 0.25 h; outline: as §2
Lung [11] = experiment: Biodistribution in lung of rat 9L cells implanted Fischer rat at 15 to 30 uCi, iv after 120 mins by gamma-counter; assay type: ADME, organism-based; settings: in vivo, 2 h; outline: as §2
[12] = Biodistribution in testis of rat 9L cells implanted Fischer rat at 15 to 30 uCi, iv after 120 mins by gamma-counter; assay type: ADME, organism-based; settings: in vivo, 2 h; outline: as §2
[13] = Biodistribution in tumor of rat 9L cells implanted Fischer rat at 15 to 30 uCi, iv after 15 mins by gamma-counter; assay type: ADME, organism-based, Neoplasm; settings: in vivo, 0.25 h; outline: as §2
Heart = experiment: Biodistribution in heart of rat 9L cells implanted Fischer rat at 15 to 30 uCi, iv after 60 mins by gamma-counter; assay type: ADME, organism-based; settings: in vivo, 1 h; outline: as §2
Pancreas [14] = experiment: Biodistribution in pancreas of rat 9L cells implanted Fischer rat at 15 to 30 uCi, iv after 120 mins by gamma-counter; assay type: ADME, organism-based; settings: in vivo, 2 h; outline: as §2
Brain = experiment: Biodistribution in brain of rat 9L cells implanted Fischer rat at 15 to 30 uCi, iv after 120 mins by gamma-counter; assay type: ADME, organism-based; settings: in vivo, 2 h; outline: as §2
Blood [15] = experiment: Biodistribution in blood of rat 9L cells implanted Fischer rat at 15 to 30 uCi, iv after 120 mins by gamma-counter; assay type: ADME, organism-based; settings: in vivo, 2 h; outline: as §2
Kidney [16] = experiment: Biodistribution in kidney of rat 9L cells implanted Fischer rat at 15 to 30 uCi, iv after 30 mins by gamma-counter; assay type: ADME, organism-based; settings: in vivo, 0.5 h; outline: as §2
[17] = Biodistribution in testis of rat 9L cells implanted Fischer rat at 15 to 30 uCi, iv after 30 mins by gamma-counter; assay type: ADME, organism-based; settings: in vivo, 0.5 h; outline: as §2
[18] = Biodistribution in tumor of rat 9L cells implanted Fischer rat at 15 to 30 uCi, iv after 120 mins by gamma-counter; assay type: ADME, organism-based, Neoplasm; settings: in vivo, 2 h; outline: as §2
Lung [19] = experiment: Biodistribution in lung of rat 9L cells implanted Fischer rat at 15 to 30 uCi, iv after 30 mins by gamma-counter; assay type: ADME, organism-based; settings: in vivo, 0.5 h; outline: as §2
Blood [20] = experiment: Biodistribution in blood of rat 9L cells implanted Fischer rat at 15 to 30 uCi, iv after 60 mins by gamma-counter; assay type: ADME, organism-based; settings: in vivo, 1 h; outline: as §2
[21] = Biodistribution in tumor of rat 9L cells implanted Fischer rat at 15 to 30 uCi, iv after 60 mins by gamma-counter; assay type: ADME, organism-based, Neoplasm; settings: in vivo, 1 h; outline: as §2
Spleen [22] = experiment: Biodistribution in spleen of rat 9L cells implanted Fischer rat at 15 to 30 uCi, iv after 60 mins by gamma-counter; assay type: ADME, organism-based; settings: in vivo, 1 h; outline: as §2
Liver [23] = experiment: Biodistribution in liver of rat 9L cells implanted Fischer rat at 15 to 30 uCi, iv after 120 mins by gamma-counter; assay type: ADME, organism-based; settings: in vivo, 2 h; outline: as §2
[24] = Ratio of drug level from tumor to brain of rat 9L cells implanted Fischer rat at 15 to 30 uCi, iv after 15 mins by gamma-counter; assay type: ADME, organism-based; settings: in vivo, 0.25 h; outline: as §1

- Ratio [1]: 7.7
- Drug uptake (Liver [2]): 0.41 % ID/g
- Drug uptake (Muscle tissue [3]): 0.43 % ID/g
- Drug uptake (Muscle tissue [4]): 0.42 % ID/g
- Drug uptake (Kidney [5]): 0.7 % ID/g
- Drug uptake (Muscle tissue [6]): 0.35 % ID/g
- Drug uptake (Spleen [7]): 0.61 % ID/g
- Drug uptake (Blood [8]): 0.37 % ID/g
- Drug uptake (Pancreas [9]): 2.83 % ID/g
- Drug uptake (Pancreas [10]): 3.36 % ID/g
- Drug uptake (Bone): 0.25 % ID/g
- Drug uptake (Lung [11]): 0.48 % ID/g
- Drug uptake [12]: 0.21 % ID/g
- Drug uptake [13]: 1.4 % ID/g
- Drug uptake (Heart): 0.38 % ID/g
- Drug uptake (Pancreas [14]): 2.78 % ID/g
- Drug uptake (Brain): 0.25 % ID/g
- Drug uptake (Blood [15]): 0.26 % ID/g
- Drug uptake (Kidney [16]): 0.8 % ID/g
- Drug uptake [17]: 0.27 % ID/g
- Drug uptake [18]: 1.93 % ID/g
- Drug uptake (Lung [19]): 0.57 % ID/g
- Drug uptake (Blood [20]): 0.32 % ID/g
- Drug uptake [21]: 1.48 % ID/g
- Drug uptake (Spleen [22]): 0.52 % ID/g
- Drug uptake (Liver [23]): 0.4 % ID/g
- Ratio [24]: 7.2
Structure (SMILES): N[C@]1(C(=O)O)C[C@H]([18F])C1
